Measurements: paper PMC11750580 (Toxicology Reports, 2024)

Assays:
[1] = target: T1, human aryl hydrocarbon receptor (AhR) (Homo sapiens, UniProt P35869); conditions: HepG2-AhR Lucia cells
T1 sequence (P35869 11-848): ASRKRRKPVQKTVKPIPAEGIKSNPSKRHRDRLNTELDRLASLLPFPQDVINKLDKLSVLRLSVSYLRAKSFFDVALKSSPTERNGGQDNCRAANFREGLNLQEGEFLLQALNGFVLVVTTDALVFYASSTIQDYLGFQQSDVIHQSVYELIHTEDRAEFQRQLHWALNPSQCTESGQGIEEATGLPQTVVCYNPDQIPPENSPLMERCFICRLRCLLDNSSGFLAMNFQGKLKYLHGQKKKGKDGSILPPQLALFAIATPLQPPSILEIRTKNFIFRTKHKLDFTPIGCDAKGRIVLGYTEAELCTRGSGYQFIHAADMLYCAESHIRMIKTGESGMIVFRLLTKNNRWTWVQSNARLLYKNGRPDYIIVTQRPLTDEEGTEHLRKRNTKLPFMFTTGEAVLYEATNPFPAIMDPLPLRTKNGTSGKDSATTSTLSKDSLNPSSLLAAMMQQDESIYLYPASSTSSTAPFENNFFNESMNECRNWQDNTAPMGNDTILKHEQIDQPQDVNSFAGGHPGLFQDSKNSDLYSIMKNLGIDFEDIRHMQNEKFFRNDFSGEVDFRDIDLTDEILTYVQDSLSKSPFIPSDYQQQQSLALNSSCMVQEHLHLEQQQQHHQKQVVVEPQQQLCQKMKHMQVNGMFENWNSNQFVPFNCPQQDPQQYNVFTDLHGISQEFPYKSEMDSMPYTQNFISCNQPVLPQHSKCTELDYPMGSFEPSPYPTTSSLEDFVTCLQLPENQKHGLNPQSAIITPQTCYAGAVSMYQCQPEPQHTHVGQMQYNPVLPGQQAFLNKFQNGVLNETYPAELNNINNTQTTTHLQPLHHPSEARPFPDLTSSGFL

MTT cytotoxicity, HepG2 = type: cell-based; conditions: human, HepG2 cells
HepaRG cells = experiment: MTT cytotoxicity, HepaRG; type: cell-based, human; conditions: HepaRG, 24 h exposure, MTT, average ± SD
MTT cytotoxicity, HepaRG = type: cell-based, human; conditions: human, HepaRG cells (differentiated)
MTT cytotoxicity, T47D = type: cell-based; conditions: human, T47D cells
MTT cytotoxicity, Caco-2 = type: cell-based; conditions: human, Caco-2 cells
[2] = target: T1, human aryl hydrocarbon receptor (AhR); experiment: cell-based
Caco-2 cells [3] = experiment: Cell proliferation and migration; type: cell-based, human; conditions: for effect on growth and proliferation vs media control: Caco-2, any tested concentration (0.1, 1, 10 µM); for proliferation speed compared to control (100 %): Caco-2, 1 µM, 24 h; for effect on cell proliferation rate vs media control: Caco-2, 10 µM, p < 0.05
How it was run: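 Cells were seeded at 100,000 cells/mL in 48-well plates and grown to 90–100 % confluence. Each monolayer was scratched with a pipette tip. Medium was then replaced with exposure medium containing 0.1, 1 or 10 µM test compound; cytochalasin D (1 mM) was the positive control. Wells were imaged by automated phase-contrast microscopy every 30 min for 24 h. Read-outs were cell-free area (mm2) and proliferation rate relative to media control (n = 8–16; one-way ANOVA, Dunnett's).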

MTT cytotoxicity, MRC-5 = type: cell-based; conditions: human, MRC-5 cells
MTT cytotoxicity, MSC = type: cell-based, human; conditions: human, adipose-derived mesenchymal stem cells (MSC)
goats = conditions: oral, 0.16 g/kg body weight, within 4–24 h; cited from earlier work
CYP1A genes = conditions: HepaRG cells; cited from earlier work
Caco-2 cells [4] = conditions: Caco-2, 500–1000 µM, 72-hour exposure; ref Tomii et al. 31; cited from earlier work
MCF-7 cells = conditions: MCF-7, 100 µM; cited from earlier work
MRC-5 cells = conditions: MRC-5, 30 µg/mL, exposure duration not specified; ref Yap et al. 52; cited from earlier work
V79 379 A cells = conditions: 0.1 mM, 2-hour exposure; cited from earlier work
[5] = test system: adipose-derived mesenchymal stem cells (MSC); experiment: MTT cytotoxicity, MSC; type: cell-based, human; conditions: MSC, 24 h exposure, MTT, average ± SD
Caco-2 cells [6] = conditions: cited from earlier work
[7] = Indole derivatives quantification in cell media; type: physicochemical; conditions: after 24 h of incubation
How it was run: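 Test compounds in cell media were measured by reversed-phase HPLC with fluorescence detection on a C18 column (2.2 µm, 150 × 2.1 mm) at 30 °C. A binary gradient ran from 50 mM KH2PO4 (pH 3.3) to that buffer/acetonitrile 700:300. Excitation was 270 nm and emission 350 nm. Compounds were identified by co-chromatography with authentic standards and quantified by peak area.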

[8] = test system: V79–4 Chinese hamster fibroblasts; conditions: V79–4, 300 µM; cited from earlier work

AhR agonist character [1]	EC50 [2]	SMILES	EC50 at 24 h (MTT cytotoxicity, HepG2)	EC50 at 24 h (MTT cytotoxicity, HepaRG)	EC50 at 24 h (MTT cytotoxicity, T47D)	EC50 at 24 h (MTT cytotoxicity, Caco-2)	EC50 at 24 h (MTT cytotoxicity, MRC-5)	EC50 at 24 h (MTT cytotoxicity, MSC)	effect on cell proliferation rate vs media control (Caco-2 cells [3])	other results
partial agonists	–	O=c1cc(-c2ccccc2)oc2ccc3ccccc3c12 [BNF, β-naphthoflavone, reference compound]	–	–	–	–	–	–	–	–
strong agonists	110 nM	O=C(O)CCc1c[nH]c2ccccc12 [IPA, indole-3-propionic acid]	> 100000 nM	> 100000 nM	2020 ± 130 nM	> 100000 nM	910 ± 100 nM	400 ± 140 nM	–	Cytotoxic evaluation (EC50) (HepaRG cells): no sensitivity; effect on growth and proliferation vs media control (Caco-2 cells [3]): no significant differences
partial agonists	1400 nM	Cc1c[nH]c2ccccc12 [3-MI, 3-methylindole]	> 100000 nM	66400 ± 21800 nM	> 100000 nM	> 100000 nM	21900 ± 8060 nM	330 ± 100 nM	significant reduction in cell proliferation rates	pulmonary toxicity findings (goats): severe pulmonary edema, denuded bronchioles, and necrotic alveolar cells; induction of CYP1A genes, % of the level of TCDD (CYP1A genes): about 50%; effect on cell proliferation vs media control (Caco-2 cells [3]; Caco-2, 0.1 µM): significant decrease in proliferation; proliferation speed compared to control (100 %) (Caco-2 cells [3]): 68.2 ± 7.4%
–	–	Cc1ccc2cc[nH]c2c1 [6-MI]	–	–	–	–	–	–	–	induction of CYP1A gene expression (CYP1A genes): comparable to TCDD
–	–	O=C(O)Cc1c[nH]c2ccccc12 [IAA, indole-3-acetic acid]	> 100000 nM	2210 ± 320 nM	1680 ± 460 nM	520 ± 120 nM	2550 ± 1950 nM	> 100000 nM	–	effect on cell count and cytotoxicity (LDH assay) (Caco-2 cells [4]): reduced Caco-2 cell count without causing cytotoxicity; cytotoxicity (MCF-7 cells): did not show cytotoxicity; cytotoxic effects (MRC-5 cells): no cytotoxic effects; cytotoxic response (V79 379 A cells): did not show a cytotoxic response; effect on growth and proliferation vs media control (Caco-2 cells [3]): no significant differences; Cytotoxic evaluation (EC50) [5]: did not show toxicity
–	–	Cn1ccc2ccccc21 [1-MI]	–	–	–	–	–	–	–	induction of CYP1A genes, % of the level of TCDD (CYP1A genes): about 50%
strong agonists	40 nM	O=Cc1c[nH]c2ccccc12 [I3A, indole-3-aldehyde]	> 100000 nM	1980 ± 730 nM	> 100000 nM	> 100000 nM	49800 ± 14500 nM	1870 ± 830 nM	significant reduction in cell proliferation rates	reduction in cell viability (Caco-2 cells [6]; Caco-2, 160 µM, ref Liu et al. 30): 89.6%; proliferation speed compared to control (100 %) (Caco-2 cells [3]): 71.3 ± 5.1%
weak AhR ligand	32100 nM	c1ccc2[nH]ccc2c1 [Indole, indole]	> 100000 nM	> 100000 nM	> 100000 nM	> 100000 nM	> 100000 nM	> 100000 nM	significant reduction in cell proliferation rates	concentration inducing toxic effects (Caco-2 cells [6]; Caco-2): 5000 µM; recovery rate in cell media (actual vs nominal concentration) [7]: exceeding 100%
strong agonists	880 nM	O=C(O)c1c[nH]c2ccccc12 [I3CA, indole-3-carboxylic acid]	> 100000 nM	53000 ± 12100 nM	> 100000 nM	> 100000 nM	520 ± 80 nM	640 ± 310 nM	significant reduction in cell proliferation rates	–
–	–	Cc1cccc2[nH]ccc12 [4-MI]	–	–	–	–	–	–	–	induction of CYP1A gene expression (CYP1A genes): comparable to TCDD
–	–	O=Cc1ccc2cc[nH]c2c1 [indole-6-carboxaldehyde]	–	–	–	–	–	–	–	toxicity [8]: no toxicity

SMILES	AhR agonist character [1]	EC50 [2]	EC50 at 24 h (MTT cytotoxicity, HepG2)	EC50 at 24 h (MTT cytotoxicity, HepaRG)	EC50 at 24 h (MTT cytotoxicity, T47D)	EC50 at 24 h (MTT cytotoxicity, Caco-2)	EC50 at 24 h (MTT cytotoxicity, MRC-5)	EC50 at 24 h (MTT cytotoxicity, MSC)	effect on cell proliferation rate vs media control (Caco-2 cells [3])	other results
Clc1cc2c(cc1Cl)Oc1cc(Cl)c(Cl)cc1O2 [TCDD, 2,3,7,8-tetrachlorodibenzo-p-dioxin, reference compound]	–	0.3 to 2.3 nM	–	–	–	–	–	–	–	–
c1ccc2c(c1)cc1ccc3cccc4ccc2c1c34 [BaP, benzo[a]pyrene, reference compound]	partial agonists	–	–	–	–	–	–	–	–	–
